Test results taken from publication PMC12799544 (Molecular Pharmacology, 2025).
Values joined by “and” are separate entries in the source; they are usually repeats but may differ in a detail not shown here. Equal values may be shown once. Values belong to the molecule of their own block, whether it stands above or below them.

Experiments:
[1] = biological target: RyR2 (Mus musculus, UniProt E9Q401); assay: Ca spark assay in permeabilized ventricular cardiomyocytes; format: cell-based, C57BL/6J mice; conditions: for Concentration dependence of Ca spark frequency: increasing concentrations
Method in brief: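 Mouse ventricular myocytes (C57BL/6J, 12–18 weeks, both sexes) attached 10 min on laminin at room temperature, saponin-permeabilized (40 μg/mL, 40 s), then bathed 15 min in pH 7.2 internal solution (5 mM MgATP, 0.5 mM EGTA, 0.12 mM CaCl2, Fluo-4) with 0.1% DMSO or test compound. Confocal x-t sparks in brick-shaped cells; caffeine used as reference activator. Hierarchical mixed-effects statistics; 4-parameter concentration-response fit.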

[2] = tested on: RyR2; conditions: cited from earlier work
[3] = biological target: T1, RyR2 (Sus scrofa, UniProt A0A5G2R1W3); assay: RyR2 single-channel recording in artificial lipid bilayers; format: biochemical, porcine
T1 sequence (A0A5G2R1W3 20-4900): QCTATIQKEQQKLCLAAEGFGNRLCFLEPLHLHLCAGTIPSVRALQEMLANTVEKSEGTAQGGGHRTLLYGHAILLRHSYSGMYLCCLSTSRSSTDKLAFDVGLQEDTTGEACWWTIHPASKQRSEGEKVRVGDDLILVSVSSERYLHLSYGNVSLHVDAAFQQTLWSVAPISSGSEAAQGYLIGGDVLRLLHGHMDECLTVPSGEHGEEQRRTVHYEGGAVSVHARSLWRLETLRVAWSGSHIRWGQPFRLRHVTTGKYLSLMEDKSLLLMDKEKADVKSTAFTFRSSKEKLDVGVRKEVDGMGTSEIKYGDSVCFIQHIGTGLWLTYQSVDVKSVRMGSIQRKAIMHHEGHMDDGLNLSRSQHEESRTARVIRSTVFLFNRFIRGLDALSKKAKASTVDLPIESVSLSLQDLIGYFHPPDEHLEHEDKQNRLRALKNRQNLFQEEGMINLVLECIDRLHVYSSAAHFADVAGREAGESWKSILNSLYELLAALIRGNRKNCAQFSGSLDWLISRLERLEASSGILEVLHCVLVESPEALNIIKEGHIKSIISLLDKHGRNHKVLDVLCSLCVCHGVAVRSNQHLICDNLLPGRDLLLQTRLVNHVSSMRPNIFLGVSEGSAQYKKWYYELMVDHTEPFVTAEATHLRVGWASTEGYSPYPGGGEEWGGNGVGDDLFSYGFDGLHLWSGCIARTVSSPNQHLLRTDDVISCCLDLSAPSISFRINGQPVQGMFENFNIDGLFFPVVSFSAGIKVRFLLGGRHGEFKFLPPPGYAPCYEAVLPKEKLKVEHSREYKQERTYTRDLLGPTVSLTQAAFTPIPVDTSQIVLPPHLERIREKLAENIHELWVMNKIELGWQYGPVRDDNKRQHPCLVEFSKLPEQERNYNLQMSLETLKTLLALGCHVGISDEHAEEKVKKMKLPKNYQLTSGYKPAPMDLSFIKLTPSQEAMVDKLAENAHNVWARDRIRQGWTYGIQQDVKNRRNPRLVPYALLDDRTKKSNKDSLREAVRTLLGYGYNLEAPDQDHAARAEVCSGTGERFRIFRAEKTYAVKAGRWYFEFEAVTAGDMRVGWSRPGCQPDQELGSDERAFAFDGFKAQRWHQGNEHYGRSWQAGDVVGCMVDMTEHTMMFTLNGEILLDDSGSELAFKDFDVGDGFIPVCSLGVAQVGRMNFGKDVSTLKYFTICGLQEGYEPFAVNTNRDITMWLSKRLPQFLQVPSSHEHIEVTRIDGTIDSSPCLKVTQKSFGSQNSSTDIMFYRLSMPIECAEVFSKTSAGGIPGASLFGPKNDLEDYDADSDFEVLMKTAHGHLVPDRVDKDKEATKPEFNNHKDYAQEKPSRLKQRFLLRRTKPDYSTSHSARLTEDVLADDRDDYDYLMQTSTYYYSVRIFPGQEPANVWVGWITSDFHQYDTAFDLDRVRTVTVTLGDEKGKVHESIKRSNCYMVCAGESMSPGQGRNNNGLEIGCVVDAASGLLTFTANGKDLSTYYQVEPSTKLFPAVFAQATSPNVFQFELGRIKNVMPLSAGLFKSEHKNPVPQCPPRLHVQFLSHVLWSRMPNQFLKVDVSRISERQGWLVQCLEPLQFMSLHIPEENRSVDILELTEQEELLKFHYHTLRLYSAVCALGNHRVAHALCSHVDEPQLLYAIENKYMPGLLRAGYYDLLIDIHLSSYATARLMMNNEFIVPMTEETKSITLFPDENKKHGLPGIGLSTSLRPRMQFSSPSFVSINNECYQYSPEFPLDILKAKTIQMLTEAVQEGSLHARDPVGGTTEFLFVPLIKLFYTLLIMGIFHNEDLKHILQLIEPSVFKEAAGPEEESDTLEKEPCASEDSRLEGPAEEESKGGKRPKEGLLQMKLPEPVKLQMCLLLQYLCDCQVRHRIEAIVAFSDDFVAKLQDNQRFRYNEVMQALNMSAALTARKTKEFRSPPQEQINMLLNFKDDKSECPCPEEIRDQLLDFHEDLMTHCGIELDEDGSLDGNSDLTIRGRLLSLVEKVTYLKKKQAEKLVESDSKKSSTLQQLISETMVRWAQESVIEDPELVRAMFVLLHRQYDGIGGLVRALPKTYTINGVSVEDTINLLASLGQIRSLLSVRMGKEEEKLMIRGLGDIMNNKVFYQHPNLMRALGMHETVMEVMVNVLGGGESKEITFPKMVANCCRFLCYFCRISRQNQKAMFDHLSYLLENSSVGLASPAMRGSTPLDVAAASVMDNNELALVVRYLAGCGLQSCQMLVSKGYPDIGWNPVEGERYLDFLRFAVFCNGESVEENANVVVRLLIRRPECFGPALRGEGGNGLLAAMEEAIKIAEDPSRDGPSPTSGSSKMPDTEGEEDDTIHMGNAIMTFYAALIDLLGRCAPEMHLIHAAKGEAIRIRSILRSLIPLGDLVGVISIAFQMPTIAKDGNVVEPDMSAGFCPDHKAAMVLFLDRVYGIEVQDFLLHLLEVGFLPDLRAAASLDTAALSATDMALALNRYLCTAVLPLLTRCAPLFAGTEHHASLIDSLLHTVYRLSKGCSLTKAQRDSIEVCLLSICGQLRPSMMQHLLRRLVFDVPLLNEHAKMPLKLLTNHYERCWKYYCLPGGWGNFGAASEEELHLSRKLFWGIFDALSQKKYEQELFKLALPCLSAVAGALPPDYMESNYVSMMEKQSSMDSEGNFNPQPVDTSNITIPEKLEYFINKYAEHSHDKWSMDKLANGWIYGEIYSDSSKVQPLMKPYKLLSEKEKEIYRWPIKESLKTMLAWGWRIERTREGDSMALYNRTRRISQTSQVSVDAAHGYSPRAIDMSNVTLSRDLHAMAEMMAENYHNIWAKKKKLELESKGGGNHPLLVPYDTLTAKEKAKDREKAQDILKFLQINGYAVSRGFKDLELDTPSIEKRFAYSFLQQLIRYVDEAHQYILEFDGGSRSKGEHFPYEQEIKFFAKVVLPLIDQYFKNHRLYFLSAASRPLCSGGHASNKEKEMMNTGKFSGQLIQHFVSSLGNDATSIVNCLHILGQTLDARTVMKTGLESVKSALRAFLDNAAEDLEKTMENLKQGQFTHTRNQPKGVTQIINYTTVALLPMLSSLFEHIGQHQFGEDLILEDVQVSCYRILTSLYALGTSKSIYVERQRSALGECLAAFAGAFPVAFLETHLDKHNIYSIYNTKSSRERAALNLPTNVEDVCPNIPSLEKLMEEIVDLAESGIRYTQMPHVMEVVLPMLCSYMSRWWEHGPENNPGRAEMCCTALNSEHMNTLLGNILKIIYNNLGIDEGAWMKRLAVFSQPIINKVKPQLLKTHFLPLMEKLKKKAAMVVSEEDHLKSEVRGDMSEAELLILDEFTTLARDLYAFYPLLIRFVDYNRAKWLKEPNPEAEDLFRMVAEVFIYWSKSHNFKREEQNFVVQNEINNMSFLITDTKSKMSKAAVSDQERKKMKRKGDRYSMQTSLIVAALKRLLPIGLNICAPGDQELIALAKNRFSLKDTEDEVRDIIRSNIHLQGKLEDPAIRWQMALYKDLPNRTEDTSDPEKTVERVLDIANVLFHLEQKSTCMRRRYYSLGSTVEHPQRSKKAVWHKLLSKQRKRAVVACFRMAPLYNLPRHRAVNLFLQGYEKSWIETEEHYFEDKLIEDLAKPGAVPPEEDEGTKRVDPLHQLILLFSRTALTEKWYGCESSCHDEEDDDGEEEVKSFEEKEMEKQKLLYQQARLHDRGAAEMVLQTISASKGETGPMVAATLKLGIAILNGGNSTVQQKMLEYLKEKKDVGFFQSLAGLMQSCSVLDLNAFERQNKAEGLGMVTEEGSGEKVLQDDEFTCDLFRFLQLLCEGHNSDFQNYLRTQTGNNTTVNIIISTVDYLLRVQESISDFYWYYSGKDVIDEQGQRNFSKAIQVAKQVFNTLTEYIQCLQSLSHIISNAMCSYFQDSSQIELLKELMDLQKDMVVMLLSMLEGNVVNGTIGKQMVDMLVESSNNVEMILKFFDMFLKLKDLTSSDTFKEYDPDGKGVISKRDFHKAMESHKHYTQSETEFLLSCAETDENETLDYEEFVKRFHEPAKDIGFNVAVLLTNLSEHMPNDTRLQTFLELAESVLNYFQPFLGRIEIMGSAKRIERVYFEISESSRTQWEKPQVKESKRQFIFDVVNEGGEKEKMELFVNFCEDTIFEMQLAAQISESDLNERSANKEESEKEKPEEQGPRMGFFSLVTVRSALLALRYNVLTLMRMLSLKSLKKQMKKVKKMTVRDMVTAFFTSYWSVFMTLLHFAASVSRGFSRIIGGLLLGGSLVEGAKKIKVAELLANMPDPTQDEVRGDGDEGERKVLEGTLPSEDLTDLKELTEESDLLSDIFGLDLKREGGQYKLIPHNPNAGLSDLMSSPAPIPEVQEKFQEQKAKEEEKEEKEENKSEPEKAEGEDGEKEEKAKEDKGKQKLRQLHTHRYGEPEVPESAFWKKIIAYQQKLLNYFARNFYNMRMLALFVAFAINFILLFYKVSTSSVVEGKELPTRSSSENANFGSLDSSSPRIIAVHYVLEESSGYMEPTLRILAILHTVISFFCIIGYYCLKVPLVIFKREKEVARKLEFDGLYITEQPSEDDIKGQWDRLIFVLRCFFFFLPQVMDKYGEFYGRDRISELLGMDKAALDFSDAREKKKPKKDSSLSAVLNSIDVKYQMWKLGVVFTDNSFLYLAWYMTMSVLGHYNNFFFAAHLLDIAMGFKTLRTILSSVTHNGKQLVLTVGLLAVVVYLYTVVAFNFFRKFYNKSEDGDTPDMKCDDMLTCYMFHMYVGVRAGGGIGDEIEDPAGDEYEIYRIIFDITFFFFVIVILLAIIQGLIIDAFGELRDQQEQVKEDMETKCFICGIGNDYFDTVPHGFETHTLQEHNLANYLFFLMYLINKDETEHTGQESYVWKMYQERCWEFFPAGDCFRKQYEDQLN
Method in brief: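 Porcine cardiac SR vesicles were fused into PE:PS:PC (5:3:2) bilayers with symmetric 250 mM Cs+ and TES pH 7.4. The cis side held 0.1 μM free Ca (CaCl2/BAPTA) plus 2 mM ATP, at 23 ± 2 °C and +40 mV. Compound (0.01–10 or 1–100 μM) was added cis with DMSO <0.1%. Po came from 30–60 s at a 50% threshold, relative to vehicle on the same channel. Dwell times were fitted with 2 exponentials; 4-parameter fit.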

[4] = biological target: T2, RyR1 (Sus scrofa, UniProt P16960); assay: RyR1 single-channel recording in artificial lipid bilayers; format: biochemical, porcine
Method in brief: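 Porcine longissimus dorsi SR vesicles were fused into PE:PS:PC (5:3:2) bilayers with symmetric 250 mM Cs+ and TES pH 7.4. The cis side held 0.1 μM free Ca (CaCl2/BAPTA) plus 2 mM ATP, at 23 ± 2 °C. Compound was added cis by aliquot or local perfusion, DMSO <0.1%. Po came from 30–60 s recordings, 50% amplitude threshold, 1 kHz filter. Nonlinear 4-parameter concentration-response fit.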

[5] = biological target: T1, RyR2; assay: [3H]-ryanodine ligand binding assay, cardiac SR membrane; set-up: species or system porcine
Method in brief: (§1)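 Porcine cardiac SR (3 mg/mL) was incubated 3 h at 37 °C with 7.5 nM [3H]-ryanodine and compound in 20 mM PIPES pH 7.0, 150 mM KCl, 5 mM ATP, 0.1 μM calmodulin and 0.1 μM free Ca (1 mM EGTA). Nonspecific binding used 15 μM cold ryanodine; maximal binding used 5 mM AMP-PNP plus 20 mM caffeine. Bound label was counted by filtration and scintillation, normalized to vehicle; 4-parameter fit.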

[6] = biological target: T2, RyR1; assay: [3H]-ryanodine ligand binding assay, skeletal SR membrane; set-up: species or system porcine
Method in brief: as §1, with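 “skeletal” for “cardiac”, “(1” for “(3”, “10” for “7.5”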

[7] = Caco-2 bidirectional permeability assay; format: in vitro ADME, human; conditions: human, Caco-2, pH 7.4
Method in brief: (§2)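 Caco-2 monolayers (passages 55–65) grown 21 days on 0.4 μm Transwell inserts and used only above 1000 Ω·cm2 TEER. Compound at 10 μM in HBSS (<1% DMSO) was dosed apically or basally. Samples at 0 and 2 h were analyzed by LC-MS for Papp, efflux ratio and recovery. Integrity was checked afterwards by lucifer yellow flux (≤0.5%).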

[8] = tested on: Caco-2 cell monolayer; assay: Caco-2 bidirectional permeability assay; format: in vitro ADME, human; conditions: recovery
Method in brief: as §2

[9] = Parallel artificial membrane permeability assay; format: in vitro ADME
Method in brief: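 Donor compound at 500 μM in PBS pH 7.4 with TPGS, across hydrophobic membranes pretreated with 1% lecithin in n-dodecane, into PBS acceptor. Incubated 14–18 h at room temperature in a humidified chamber. Donor and acceptor were quantified by LC-MS; Papp, percent recovery and percent diffusion came from ratio formulas.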

Ca spark duration with caffeine ([1]; 1 mM caffeine): many long-lasting sparks
Concentration dependence of Ca spark frequency [1]: dose-dependent response
Structure (SMILES): Cn1c(=O)c2c(ncn2C)n(C)c1=O [caffeine, reference compound]

Structure (SMILES): O=C1CN(/N=C/c2ccc(-c3ccc([N+](=O)[O-])cc3)o2)C(O)=N1 [dantrolene]
Maximal inhibition of RyR2 [2]: ~50%

IC50 [3]: ~32.2 µM
EC50 ([3]; EC50, activation of RyR2 single-channel Po, pCa 7, 2 mM ATP, +40 mV, 95% CI 1.4–63.1 μM): ~30 µM and ~32.2 µM
Mean closed duration ([3]; activert ≥50 μM versus vehicle): decreased
Mean open duration ([3]; activert ≥50 μM versus vehicle): without altering
Potency on RyR2 compared with ent-verticilide (fold less potent) ([3]; compared with ent-verticilide): ~100 fold
Emax ([3]; read-out: Emax, partial activation of RyR2 single-channel Po): ~34%
EC50 [4]: ~10.5 µM
Emax ([4]; read-out: Emax, increase of RyR1 single-channel Po): ~14.4%
EC50 [5]: ~46 µM
Emax ([5]; read-out: Emax, increase of [3H]-ryanodine binding to RyR2 normalized to vehicle): ~29%
EC50 [6]: ~9 µM
Emax ([6]; read-out: Emax, increase of [3H]-ryanodine binding to RyR1 normalized to vehicle): ~17%
Average duration of the Ca spark ([1]; 25 μM): modestly increased
Overall RyR2-mediated SR Ca leak ([1]; 25 μM): elevated
Reduction of SR Ca load (amplitude of caffeine-induced Ca transient) ([1]; 25 μM): ~10%
Size (amplitude or width) of the average Ca spark ([1]; 25 μM): without changes
Ca spark frequency versus vehicle ([1]; 25 μM, 15 min, permeabilized cardiomyocytes): increase
Distribution of Ca spark duration compared with DMSO control ([1]; 100 μM activert): prolonged
Concentration dependence of Ca spark frequency [1]: dose-dependent increase
Papp A→B at 2 h, 10 µM [7]: 0.4 ×10⁻⁶ cm/s
Papp B→A at 2 h, 10 µM [7]: 1.1 ×10⁻⁶ cm/s
Papp at 2 h, 10 µM [7]: < 1 ×10⁻⁶ cm/s
efflux ratio at 2 h, 10 µM [7]: 2.73
%R (A-B) ([8]; apical-to-basal): 101%
%R (B-A) ([8]; basal-to-apical): 80%
% Diffusion ([9]; PAMPA): 7%
%R ([9]; PAMPA recovery): 92%
Papp at 500 µM ([9]; PAMPA, pH 7.4, Permeability (experimental permeability rate)): < 2 ×10⁻⁶ cm/s
Structure (SMILES): CCCCC[C@@H]1OC(=O)[C@@H](C)N(C)C(=O)[C@H](CCCCC)OC(=O)[C@@H](C)N(C)C(=O)[C@H](CC(=O)O)OC(=O)[C@@H](C)N(C)C(=O)[C@H](CCCCC)OC(=O)[C@@H](C)N(C)C1=O [activert, 2-((2S,5R,8S,11R,14S,17R,20S,23R)-4,5,10,11,16,17,22,23-Octamethyl-3,6,9,12,15,18,21,24-octaoxo-8,14,20-tripentyl-1,7,13,19-tetraoxa-4,10,16,22-tetraazacyclotetracosan-2-yl)acetic acid]
